Published values pooled from the literature.
Target: Sigma intracellular receptor 2 (Tmem97, Rattus norvegicus, UniProt Q5U3Y7)
Effect on: ligand displacement
Technique: radioligand
One construct used (Q5U3Y7 1-176): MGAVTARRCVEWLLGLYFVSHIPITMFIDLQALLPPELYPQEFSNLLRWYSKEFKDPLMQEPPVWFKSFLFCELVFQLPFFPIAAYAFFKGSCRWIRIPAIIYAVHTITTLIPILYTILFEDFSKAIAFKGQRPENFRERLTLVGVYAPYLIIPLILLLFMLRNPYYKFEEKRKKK

SMILES | conditions | Ki
COc1cc2c(cc1OC)CN(C(C)CCc1ccc(O)cc1)CC2 (stereo not shown) | – | 4.92 nM
COc1ccc2c(ccn2CCCCN2CCc3cc(OC)c(OC)cc3C2)c1 | cell membranes | 4.4 nM
O=C(NCCN1CCCCC1)c1ccc(OCCCF)c(Br)c1 | cell membranes | 28.3 nM
COc1ccc2ccn(CCCCN3Cc4cc(OC)c(OC)cc4C3)c2c1 | cell membranes | 9.46 nM
O=C(NCCN1CCCCC1)c1ccc(O)c(Br)c1 | cell membranes | > 10000 nM
CN(C)C(=S)N/N=C1/C(=O)Nc2ccccc21 | cell membranes | > 10000 nM
COc1ccc(CCC(C)N2CCc3cc(OC)c(OC)cc3C2)cc1 (stereo not shown) | – | 0.59 nM
COc1cc2c(cc1OC)C(=O)N(CCCCN1C(=O)/C(=N\NC(=S)N(C)C)c3ccccc31)CC2 | cell membranes | > 10000 nM
COc1cc2c(cc1OC)CN(CCCCn1ccc3c(OC)cccc31)CC2 | cell membranes | 7.73 nM
O=C(NCCN1CCCCC1)c1cc(Br)ccc1OCCCF | cell membranes | 92.9 nM
